The nature of series [1]: cells. The note with it: Mus musculus, 32D, 48 h.
A short description of series [2]: Half life in water at 500 uM by HPLC analysis. The format is physicochemical. In outline: (§1)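 Compounds dissolved at 500 μM in methanol, water, or PBS (12.5 μM, pH 7.4). Mean of at least two experiments.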
Series [3] can be described thus: Half life in methanol at 500 uM by HPLC analysis. It counts as physicochemical. The method, boiled down: as §1
A short description of series [4]: Half life in phosphate buffer at 500 uM at pH 7.4 by HPLC analysis. The format is physicochemical. In outline: as §1
In series [5] the target is Proto-oncogene tyrosine-protein kinase Src (Mus musculus) (UniProt P05480). Description: Inhibition of c-SRC phosphorylation at Y416 in mouse 32D cells expressing BCR/ABL fusion protein p210 at 1 uM by Western blotting analysis. It counts as cell-based. In outline:
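32D cells treated with 1 μM compound. Phosphorylated (active) c-Src and c-Abl detected by Western blot with β-actin as loading control. Dasatinib used as reference dual inhibitor.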
A general note: In western blotting, separated proteins are transferred to a membrane and probed.

The target in series [6] is Proto-oncogene tyrosine-protein kinase Src (Homo sapiens) (UniProt P12931). In words: Inhibition of recombinant c-SRC (unknown origin) at 100 uM after 5 mins by scintillation counting analysis in presence of [gamma32P]ATP.
The nature of series [7]: cells. The note with it: Mus musculus, 32D, 48 h. The source holds these as a separate data set.
The nature of series [8]: Half life in human plasma at 1 mM by HPLC analysis. The format is ADME, cell-free. The method, boiled down: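 Incubated at 37 °C in pooled human plasma. Loss of substrate and formation of parent drug followed by HPLC. Mean of at least two experiments.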
For series [9], the target named is Tyrosine-protein kinase ABL1 (Homo sapiens) (UniProt P00519). Description: Inhibition of recombinant wild type c-ABL (unknown origin) at 100 uM after 5 mins by scintillation counting analysis in presence of [gamma32P]ATP.
Series [10] can be described thus: Thermodynamic solubility of the compound in water at 1 mg after 24 hrs by UV/LC-MS analysis. The note with it: read-out: Therm_solubility. It counts as physicochemical. The method, boiled down:
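Aqueous solubility: compound concentration measured by UV/LC−MS after filtration through a 0.45 μm nylon filter. Mean of at least two experiments.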

A short description of series [11]: Metabolic stability in human liver microsomes assessed as compound remaining at 50 uM after 60 mins by UV/LC/MS analysis. The format is ADME, Microsome. The note with it: read-out: Stability. The method, boiled down: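 Human pooled liver microsomes, incubated at 37 °C for 1 h to simulate phase I metabolism. Parent drug and metabolites are then quantified by LC–MS. Stability is given as the percentage of unmodified drug remaining.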

A short description of series [12]: Apparent permeability of the compound after 5 hrs by PAMPA. The format is ADME. The note with it: for Papp at 5 h: PAMPA. In general terms: PAMPA measures passive passage across an artificial lipid membrane.
The nature of series [13]: Apparent permeability of the compound assessed as membrane retention after 5 hrs by PAMPA. The format is ADME. The method, boiled down: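 PAMPA passive permeability measured as Papp (10⁻⁶ cm s⁻¹). Membrane retention is the percentage of compound that fails to reach the acceptor compartment. Mean of at least two experiments.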

Usually IC50 stands for the concentration that gives 50% inhibition. The half-life is the time in which the quantity being followed falls by half. A high value points to slow loss. What is called Papp is the rate of passage across a membrane or cell layer, normalised by area and donor concentration.

In brackets after ≈: the same amount, converted by molar mass. Activity calls are given as the source filed them. The rule behind the calls is not given here.

Sequence of Proto-oncogene tyrosine-protein kinase Src (Mus musculus) (P05480 2-535 limits assumed): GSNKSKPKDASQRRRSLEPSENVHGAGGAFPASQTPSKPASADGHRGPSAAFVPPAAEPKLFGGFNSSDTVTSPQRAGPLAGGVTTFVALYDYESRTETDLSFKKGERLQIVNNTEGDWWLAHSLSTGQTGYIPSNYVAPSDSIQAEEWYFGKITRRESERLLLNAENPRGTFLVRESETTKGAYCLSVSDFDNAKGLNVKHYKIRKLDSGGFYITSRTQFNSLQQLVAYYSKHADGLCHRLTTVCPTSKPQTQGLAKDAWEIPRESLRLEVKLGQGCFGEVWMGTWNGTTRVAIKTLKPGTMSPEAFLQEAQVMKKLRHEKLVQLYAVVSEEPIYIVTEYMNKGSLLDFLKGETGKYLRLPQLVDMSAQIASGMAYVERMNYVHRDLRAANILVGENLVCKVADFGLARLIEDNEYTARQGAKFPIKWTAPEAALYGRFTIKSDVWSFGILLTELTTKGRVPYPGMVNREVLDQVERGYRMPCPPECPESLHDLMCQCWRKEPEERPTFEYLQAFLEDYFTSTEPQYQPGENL
Sequence of Tyrosine-protein kinase ABL1 (Homo sapiens) (P00519 whole entry): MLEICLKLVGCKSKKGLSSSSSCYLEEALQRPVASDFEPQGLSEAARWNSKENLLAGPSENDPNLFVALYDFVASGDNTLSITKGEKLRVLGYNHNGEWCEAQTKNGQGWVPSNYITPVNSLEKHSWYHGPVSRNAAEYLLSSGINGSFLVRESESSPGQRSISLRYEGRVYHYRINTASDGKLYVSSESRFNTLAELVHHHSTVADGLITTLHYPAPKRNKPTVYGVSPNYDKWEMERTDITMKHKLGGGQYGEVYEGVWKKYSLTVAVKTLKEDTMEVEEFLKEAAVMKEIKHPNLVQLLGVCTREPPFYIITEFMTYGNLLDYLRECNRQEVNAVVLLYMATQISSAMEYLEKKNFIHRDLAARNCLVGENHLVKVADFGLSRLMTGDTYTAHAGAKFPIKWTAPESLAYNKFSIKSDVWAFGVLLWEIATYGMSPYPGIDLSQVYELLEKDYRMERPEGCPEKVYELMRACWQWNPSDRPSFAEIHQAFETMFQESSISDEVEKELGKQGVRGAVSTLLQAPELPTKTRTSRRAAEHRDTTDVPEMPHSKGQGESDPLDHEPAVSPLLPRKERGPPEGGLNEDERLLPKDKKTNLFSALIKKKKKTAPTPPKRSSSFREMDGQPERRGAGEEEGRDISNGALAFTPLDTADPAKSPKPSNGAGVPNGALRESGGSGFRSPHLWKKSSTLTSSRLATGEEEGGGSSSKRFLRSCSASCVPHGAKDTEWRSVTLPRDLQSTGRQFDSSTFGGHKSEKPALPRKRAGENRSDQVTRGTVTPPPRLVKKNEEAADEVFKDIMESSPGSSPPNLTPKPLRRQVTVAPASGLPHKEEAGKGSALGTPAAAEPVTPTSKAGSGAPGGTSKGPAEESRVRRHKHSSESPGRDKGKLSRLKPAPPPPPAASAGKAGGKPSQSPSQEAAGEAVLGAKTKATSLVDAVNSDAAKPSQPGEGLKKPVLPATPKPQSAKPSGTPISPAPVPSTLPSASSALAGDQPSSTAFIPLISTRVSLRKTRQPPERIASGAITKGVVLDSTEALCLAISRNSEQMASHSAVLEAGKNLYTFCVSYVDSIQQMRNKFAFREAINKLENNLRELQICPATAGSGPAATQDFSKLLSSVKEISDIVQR
Sequence of Proto-oncogene tyrosine-protein kinase Src (Homo sapiens) (P12931 2-536 limits assumed): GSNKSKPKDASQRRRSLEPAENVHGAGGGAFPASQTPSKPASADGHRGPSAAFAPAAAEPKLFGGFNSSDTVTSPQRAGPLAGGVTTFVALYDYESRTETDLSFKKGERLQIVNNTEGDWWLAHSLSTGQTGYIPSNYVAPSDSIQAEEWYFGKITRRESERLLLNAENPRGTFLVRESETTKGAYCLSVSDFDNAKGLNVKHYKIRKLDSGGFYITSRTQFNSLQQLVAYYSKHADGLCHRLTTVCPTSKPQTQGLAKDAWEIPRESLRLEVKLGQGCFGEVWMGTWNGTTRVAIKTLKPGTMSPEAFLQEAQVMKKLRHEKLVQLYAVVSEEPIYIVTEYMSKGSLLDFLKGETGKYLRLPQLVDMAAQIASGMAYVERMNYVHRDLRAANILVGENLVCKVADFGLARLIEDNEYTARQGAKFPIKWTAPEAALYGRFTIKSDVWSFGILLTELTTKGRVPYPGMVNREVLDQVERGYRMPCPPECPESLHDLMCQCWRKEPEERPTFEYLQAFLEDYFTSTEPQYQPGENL

Take `CCCCN(C(=O)OCCN1CCN(C)CC1)c1nc(SCC)nc2c1cnn2CC(Cl)c1ccccc1` (stereo not given): the IC50 in the series “cells [1]” was 1.2 µM; in the series “cells [7]”, 2.4 µM. Further, the results for the half-life at 500 µM in [2], in [3] and in series [4] were 30 min, 125 min and 63 min, respectively. For the same molecule, the “Inhibition of c-SRC Y416 phosphorylation (qualitative)” value (“Inhibition … (qualitative)” for short) in [5] is “Active”. The inhibition entry in series [6] and in [9] was “inactive” throughout. The same molecule displayed a half-life at 1000 µM in [8] of 28 min.

With `CCCCNc1nc(SCC)nc2c1cnn2CC(Cl)c1ccccc1` (stereo not given), the solubility thermodynamic at 24 h in series [10] amounted to 0.05 µg/mL (≈ 0.128 µM). For the same molecule, the IC50 in “cells [1]” stood at 3.5 µM; in the series “cells [7]”, 6.7 µM. For the same molecule, the remaining at 1 h, 50 µM in series [11] came to 91.5%. Besides, in series [5], the “Inhibition … (qualitative)” value is “Active”. Besides, the Papp at 5 h in [12] came out at 5.99 ×10⁻⁶ cm/s. For the same molecule, the R% in series [13] is listed as 44.9%.

As for `CSc1nc(Nc2cccc(Br)c2)c2cnn(CC(C)c3ccccc3)c2n1` (stereo not given), in series [10], the solubility thermodynamic at 24 h was 0.01 µg/mL (≈ 0.022 µM). Further, the half-inhibitory concentration (IC50) in “cells [1]” was found to be 6.2 µM; in the series “cells [7]”, 5.8 µM. For the same molecule, in [11], the remaining at 1 h, 50 µM was 95.1%. The “Inhibition … (qualitative)” value in [5] was “Active”. The apparent permeability coefficient (Papp) at 5 h in series [12] was 0.01 ×10⁻⁶ cm/s. The R% in series [13] came out at 80.4%.

Take `CSc1nc(N(C(=O)OCCN2CCN(C)CC2)c2cccc(Br)c2)c2cnn(CC(C)c3ccccc3)c2n1` (stereo not given): the concentration for half-maximal inhibition (IC50) turned out to be 2.8 µM in the series “cells [1]” and 2.6 µM in the series “cells [7]”. The half-life at 500 µM in [2], in series [3] and in [4] was greater than 2880 min throughout. Besides, in series [11], the remaining at 1 h, 50 µM came to 99.9%. In addition, in [5], the “Inhibition … (qualitative)” value is “Active”. The Papp in series [12] (pampa, 5 h) was 2.11 ×10⁻⁶ cm/s. Further, the inhibition result in series [6] and in [9] was “inactive” each time. Moreover, in [13], the R% is 67.3%. In addition, the half-life at 1000 µM in series [8] worked out at 193 min.

The values are drawn from ChEMBL document CHEMBL2407017, “Pyrazolo[3,4-d]pyrimidine Prodrugs: Strategic Optimization of the Aqueous Solubility of Dual Src/Abl Inhibitors” (ACS Med Chem Lett, 2013).
